The values below come from ChEMBL document CHEMBL3271979, “Inhibition of solid tumors by nitrosoureas. 1. Lewis lung carcinoma” (1977).

Structures are written as SMILES. Active and inactive are the calls of the source. No cut-off for these calls is given here.

A short description of assay [1]: Antitumor activity against mouse advanced Lewis lung carcinoma allografted in BDF1 mouse assessed as increase in host life span at 13 mg/kg, ip administered as single dose on 7th day post-tumor implantation. The assay is classed as functional. The conditions noted are these: route intraperitoneal. The method in brief: (§1)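 BDF1 mice (C57Blk/6 × DBA/2) implanted sc by trocar with about 40 mg Lewis lung tumor fragments from bacteriologically sterile donors. Advanced-disease groups held tumors of about 400 mg by day 6-7, sized by caliper (w = ab²/2). Single ip injection on day 7, in water or saline vehicle, at or below the LD10 in normal mice. Tumors measured at least twice weekly.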

For assay [2], the system named is Mus musculus. The assay is described as follows: (§2) Antitumor activity against mouse early Lewis lung carcinoma allografted in ip dosed BDF1 mouse assessed as disease cure administered as single dose on 1 or 2 days post-tumor implantation measured for 80 days post-drug treatment. The assay is classed as functional. The method in brief:
(§3)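 BDF1 mice implanted sc by trocar with ~40 mg Lewis lung fragments from sterile donor tumors. A single ip dose was given on day 1 or 2 after implant, in water or saline vehicle. Cures were scored in animals observed for at least 80 days after treatment. Drug-toxicity controls were matched non-tumor-bearing mice monitored for body weight and deaths.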

The nature of assay [3]: Antitumor activity against mouse advanced Lewis lung carcinoma allografted in ip dosed BDF1 mouse assessed as increase in host lifespan administered as single dose on day 6 or 7 post-tumor implantation. Type of assay: functional. The method in brief:
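Advanced Lewis lung model: about 40 mg fragments implanted sc by trocar into BDF1 mice, and mice with tumors of about 400 mg (day 6-7) selected. Tumor weight from calipers, w = ab²/2. Agent given as one ip dose in distilled water or physiological saline. Nontumor-bearing mice received matching doses as toxicity controls.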

Assay [4] concerns Mus musculus. The assay is described as follows: Antitumor activity against mouse advanced Lewis lung carcinoma allografted in BDF1 mouse assessed as disease cure at 13 mg/kg, ip administered as single dose on 7th day post-tumor implantation measured for 80 days post-drug treatment. The assay is classed as functional, organism-based. Also on record: dose 13 mg/kg. The method in brief: as §1

The test system of assay [5] is Mus musculus. The assay can be described thus: Antitumor activity against mouse early Lewis lung carcinoma allografted in ip dosed BDF1 mouse administered as single dose on 1 or 2 days post-tumor implantation measured for 80 days post-drug treatment. Type of assay: functional, organism-based. In outline:
as §3

The subject of assay [6] is Mus musculus. The assay is described as follows: Antitumor activity against mouse advanced Lewis lung carcinoma allografted in ip dosed BDF1 mouse assessed as disease cure administered as single dose on day 6 or 7 post-tumor implantation. Type of assay: functional, organism-based. In outline:
(§4)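 BDF1 mice (C57Blk/6 × DBA/2) implanted sc by trocar with Lewis lung tumor fragments of about 40 mg, taken only from bacteriologically sterile donor tumors. Mice bearing tumors of about 400 mg (day 6-7) were selected. Each received a single ip dose on day 7, at or below the LD10 in normal mice. Groups were of 10 mice. Tumor weight was taken from calipers as w = ab²/2, measured at least twice weekly. Matched non-tumor mice served as toxicity controls.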

The nature of assay [7]: Ratio of ED50 for antitumor activity against mouse L1210 cells allografted in ip dosed mouse to LD10 for mouse.
Assay [8] deals with Mus musculus. The assay is described as follows: Antitumor activity against mouse advanced Lewis lung carcinoma allografted in BDF1 mouse assessed as complete regression of established tumor at 13 mg/kg, ip administered as single dose on 7th day post-tumor implantation. The assay is classed as functional, organism-based. Set-up: dose 13 mg/kg. The method in brief: as §1
The subject of assay [9] is Mus musculus. The assay is described as follows: Antitumor activity against mouse advanced Lewis lung carcinoma allografted in ip dosed BDF1 mouse assessed as complete regression of established tumor administered as single dose on day 6 or 7 post-tumor implantation. The assay is classed as functional, organism-based. In outline:
as §4

Assay [10] is described as follows: Antitumor activity against mouse early Lewis lung carcinoma allografted in BDF1 mouse assessed as time delay in tumor growth at 13 mg/kg, ip administered as single dose on 1 or 2 days post-tumor implantation. The conditions noted are these: route intraperitoneal. Type of assay: functional. In outline: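 Sc trocar implants of about 40 mg Lewis lung fragments in BDF1 mice. A single ip injection was given on day 1 or 2, in water or physiological saline, at ≤0.5 ml. Tumor size came from caliper length and width as w = ab²/2, measured at least twice weekly. Growth delay is the extra days taken to reach 1 g, compared with untreated controls.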

The nature of assay [11]: Antitumor activity against mouse advanced Lewis lung carcinoma allografted in BDF1 mouse assessed as increase in host life span at 30 mg/kg, ip administered as single dose on 7th day post-tumor implantation. Type of assay: functional. The conditions noted are these: route intraperitoneal. The method in brief: as §1
Assay [12] can be described thus: as §2. Type of assay: functional. The method in brief: as §3
The nature of assay [13]: Antitumor activity against mouse early Lewis lung carcinoma allografted in BDF1 mouse assessed as increase in host life span at 13 mg/kg, ip administered as single dose on 1 or 2 days post-tumor implantation. Type of assay: functional. The settings on record: route intraperitoneal. In outline: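 Early disease: BDF1 mice carrying sc trocar implants of about 40 mg Lewis lung fragments. One ip dose given on day 1 or 2 after implant, in distilled water or saline, at ≤0.5 ml. Endpoints were % increase in life-span of dying animals and delay in days for the primary tumor to reach 1 g. Untreated controls served as reference.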

For assay [14], the system named is Mus musculus. The assay can be described thus: Antitumor activity against mouse advanced Lewis lung carcinoma allografted in BDF1 mouse assessed as disease cure at 20 mg/kg, ip administered as single dose on 7th day post-tumor implantation measured for 80 days post-drug treatment. Type of assay: functional, organism-based. Also on record: dose 20 mg/kg. In outline:
as §4

The nature of assay [15]: Antitumor activity against mouse advanced Lewis lung carcinoma allografted in BDF1 mouse assessed as increase in host life span at 20 mg/kg, ip administered as single dose on 7th day post-tumor implantation. Type of assay: functional. The settings on record: route intraperitoneal. In outline:
as §1

Assay [16] is described as follows: Antitumor activity against mouse early Lewis lung carcinoma allografted in BDF1 mouse assessed as increase in host life span at 20 mg/kg, ip administered as single dose on 1 or 2 days post-tumor implantation. The assay is classed as functional. The settings on record: route intraperitoneal. The method in brief: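 BDF1 mice (C57Blk/6 × DBA/2) implanted sc by trocar with ~40 mg Lewis lung tumor fragments from bacteriologically sterile donor tumors. Single ip dose on day 1 or 2, as a solution or suspension in water (CMC or gum acacia) or saline (HPC or Tween 80). Read-out is […]. Same-dose toxicity controls were run in nontumor-bearing mice.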

The subject of assay [17] is Mus musculus. The assay is described as follows: Antitumor activity against mouse advanced Lewis lung carcinoma allografted in BDF1 mouse assessed as disease cure at 30 mg/kg, ip administered as single dose on 7th day post-tumor implantation measured for 80 days post-drug treatment. Type of assay: functional, organism-based. Also on record: dose 30 mg/kg. In outline:
as §4

A short description of assay [18]: Antitumor activity against mouse advanced Lewis lung carcinoma allografted in BDF1 mouse assessed as increase in host life span at 54 mg/kg, ip administered as single dose on 7th day post-tumor implantation. Type of assay: functional. The conditions noted are these: route intraperitoneal. The method in brief:
as §1

Assay [19] deals with Mus musculus. The assay is described as follows: Antitumor activity against mouse advanced Lewis lung carcinoma allografted in BDF1 mouse assessed as disease cure at 36 mg/kg, ip administered as single dose on 7th day post-tumor implantation measured for 80 days post-drug treatment. Also on record: dose 36 mg/kg. The assay is classed as functional, organism-based. The method in brief:
as §4

Assay [20] can be described thus: Antitumor activity against mouse advanced Lewis lung carcinoma allografted in BDF1 mouse assessed as increase in host life span at 36 mg/kg, ip administered as single dose on 7th day post-tumor implantation. Type of assay: functional. The conditions noted are these: route intraperitoneal. In outline: as §1
In assay [21] the test system is Mus musculus. The assay can be described thus: Antitumor activity against mouse advanced Lewis lung carcinoma allografted in BDF1 mouse assessed as disease cure at 54 mg/kg, ip administered as single dose on 7th day post-tumor implantation measured for 80 days post-drug treatment. Also on record: dose 54 mg/kg. The assay is classed as functional, organism-based. In outline: as §4

Broadly, the ILS is the gain in survival time of treated over control animals, in per cent. Consider `O=NN(CCCl)C(=O)N[C@H]1C(O)O[C@H](CO)[C@@H](O)[C@@H]1O` (stereo partly specified) [CHLOROZOTOCIN], for which the ILS at 13 mg/kg in assay [1] is 25%. Also, the result with Mus musculus [2], in the assay with Mus musculus [4], in the assay with Mus musculus [5] and with Mus musculus [6] was inactive. Further, the ILS in assay [3] is reported as above 25%. Further, the Ratio in [7] is listed as 0.4. Also, the inhibition result with Mus musculus [8] and with Mus musculus [9] was “inactive” throughout.

For the molecule `O=NN(CCCl)C(=O)N[C@H]1CC[C@@H](C(=O)O)CC1`, in assay [10], the Time turned out to be 23 days. Moreover, in assay [11], the ILS at 30 mg/kg came out at 79%. In assay [12], the Activity is on record as above 50%. Further, in assay [13], the ILS at 13 mg/kg was 35%. In addition, the result in the assay with Mus musculus [14], in the assay on Mus musculus [6] and with Mus musculus [17] was inactive. Further, the ILS at 20 mg/kg in assay [15] was 90%; in [16], 0%. In [7], the Ratio came to 0.6. For the same molecule, the inhibition entry in the assay with Mus musculus [9] is “Active”.

For `COC(=O)[C@H]1CC[C@@H](NC(=O)N(CCCl)N=O)CC1`, the ILS at 54 mg/kg in assay [18] was 100%. The result with Mus musculus [19], with Mus musculus [6] and in the assay with Mus musculus [21] was inactive. The ILS at 36 mg/kg in [20] is 120%. Also, the inhibition result in the assay on Mus musculus [9] is “Active”.
